# Laboratory results reported in ChEMBL document CHEMBL4368912, “Discovery and Development of N-[4-(1-Cyclobutylpiperidin-4-yloxy)phenyl]-2-(morpholin-4-yl)acetamide Dihydrochloride (SUVN-G3031): A Novel, Potent, Selective, and Orally Active Histamine H3 Receptor Inverse Agonist with Robust Wake-Promoting Activity” (J Med Chem, 2019).
# What was measured:
# Histamine H3 receptor = Histamine H3 receptor (Homo sapiens, UniProt Q9Y5N1); assay: Displacement of [3]-RAMH from recombinant human histamine H3 receptor expressed in CHO-K1 cell membranes after 60 mins by scintillation counting
# [1] = Partition coefficient, log P of the compound; format: physicochemical; conditions: octanol/water
# [2] = Lipophilicity, log D of the compound at pH 7.4; format: physicochemical; conditions: buffer
# [3] = Dissociation constant, pKa1 of the compound by potentiometric titration assay; format: physicochemical
# [4] = Dissociation constant, pKa2 of the compound by potentiometric titration assay; format: physicochemical
# [5] = AUC (0 to 24 hrs) in Wistar rat at 3 mg/kg, po by LC-MS/MS analysis; format: ADME, organism-based; design: dose 3 mg/kg, time < 24 hr, route oral; conditions: in vivo
# Method in brief: (§1)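 Fasted male Wistar rats; compound in water for injection, given i.v. (2 mL/kg) or p.o. (10 mL/kg). Plasma exposure measured as AUC0-24hr.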
# [6] = AUC (0 to 24 hrs) in Wistar rat at 1 mg/kg, iv by LC-MS/MS analysis; format: ADME, organism-based; design: time < 24 hr, dose 1 mg/kg, route intravenous; conditions: in vivo; for AUC: 24 h; for AUC(0-t) at 24 h: Wistar; method in brief: as §1
# [7] = Tmax in Wistar rat at 3 mg/kg, po or 1 mg/kg, iv by LC-MS/MS analysis; format: ADME, organism-based; conditions: in vivo
# Method in brief: (§2)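 Fasted male Wistar rats were dosed orally and intravenously, with water for injection as the vehicle for both routes, at dosing volumes of 10 mL/kg p.o. and 2 mL/kg i.v.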
# [8] = Volume of distribution at steady state in Wistar rat at 3 mg/kg, po or 1 mg/kg, iv by LC-MS/MS analysis; format: ADME, organism-based; conditions: in vivo; for Vd: Wistar, read-out: Vdss; method in brief: as §2
# [9] = Oral bioavailability in Wistar rat at 3 mg/kg by LC-MS/MS analysis; format: ADME, organism-based; conditions: in vivo; method in brief: as §2
# [10] = Ratio of drug uptake in Wistar rat brain to plasma at 3 mg/kg, po by LC-MS/MS analysis; format: ADME, organism-based; conditions: brain and plasma, read-out: BPR
# Method in brief: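 Fasted male Wistar rats were dosed orally with water for injection as the vehicle. Total brain and plasma concentrations were measured at 1 h after dosing and expressed as a ratio.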
# [11] = Clearance in Wistar rat at 1 mg/kg, iv by LC-MS/MS analysis; format: ADME, organism-based; conditions: in vivo
# Method in brief: (§3)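 Fasted male Wistar rats dosed i.v. in water for injection at 2 mL/kg. Clearance and half-life derived from the i.v. plasma profile.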
# [12] = Half life in Wistar rat at 1 mg/kg, iv by LC-MS/MS analysis; format: ADME, organism-based; conditions: in vivo; method in brief: as §3
# CHO-K1 [13] = assay: Induction of phospholipidosis in CHOK1 cells up to 300 uM incubated for 24 hrs by fluorescent-labeled phospholipid probe NBD-PE based fluorescence assay; format: cell-based, Cricetulus griseus; conditions: chinese hamster, cho-k1, 24 h
# CHO-K1 [14] = assay: Cytotoxicity in CHOK1 cells up to 300 uM incubated for 24 hrs by MTT assay; format: cell-based, Cricetulus griseus; conditions: chinese hamster, cho-k1, 24 h
# Sequence of Histamine H3 receptor (Q9Y5N1 whole entry): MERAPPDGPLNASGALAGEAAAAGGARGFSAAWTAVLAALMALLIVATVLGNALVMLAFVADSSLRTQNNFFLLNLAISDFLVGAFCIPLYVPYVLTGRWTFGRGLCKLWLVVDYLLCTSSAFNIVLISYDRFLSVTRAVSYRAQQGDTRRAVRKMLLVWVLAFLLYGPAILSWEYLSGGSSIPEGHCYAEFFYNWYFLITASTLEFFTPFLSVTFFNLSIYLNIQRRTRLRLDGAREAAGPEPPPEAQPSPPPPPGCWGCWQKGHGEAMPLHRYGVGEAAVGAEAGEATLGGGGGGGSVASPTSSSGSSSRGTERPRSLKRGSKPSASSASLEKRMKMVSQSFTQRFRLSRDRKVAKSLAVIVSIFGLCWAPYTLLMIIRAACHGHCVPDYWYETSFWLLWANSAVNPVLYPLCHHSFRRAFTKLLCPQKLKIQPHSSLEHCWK
smiles,measurement,setting,value
CC(C)N1CCC(Oc2ccc(C(=O)NCCN3CCCCC3)cc2)CC1,Ki,Histamine H3 receptor,9.5 nM
Cl.Cl.O=C(CN1CCCCC1)Nc1ccc(OC2CCN(C3CCC3)CC2)cc1,Ki,Histamine H3 receptor,4.8 nM
same,logP,[1],3.7
same,logD,[2],1.3
same,pKa,[3],9.2
same,pKa,[4],7.5
same,AUC(0-t) at 24 h,[5],1390 ng·h/mL
same,AUC,[6],1855 ng·h/mL
same,Tmax,[7],3.33 h
same,Vd,[8],20 L/kg
same,bioavailability,[9],37%
same,Kp,[10],36.6
O=C(CN1CCOCC1)Nc1ccc(OC2CCNCC2)cc1,Ki,Histamine H3 receptor,> 10000 nM
Cl.Cl.O=C(CN1CCCC1CO)Nc1ccc(OC2CCN(C3CCC3)CC2)cc1 (centres undefined),Ki,Histamine H3 receptor,1.2 nM
same,logP,[1],2.1
same,logD,[2],0.6
same,pKa,[3],8.9
same,pKa,[4],6.4
same,AUC(0-t) at 24 h,[5],63 ng·h/mL
same,AUC(0-t) at 24 h,[6],212 ng·h/mL
same,Tmax,[7],0.58 h
same,Vd,[8],9 L/kg
same,clearance,[11],67 mL/min/kg
same,half-life,[12],1.88 h
same,bioavailability,[9],10%
Cc1cc(OC2CCN(C3CCC3)CC2)ccc1NC(=O)CN1CCOCC1,Ki,Histamine H3 receptor,22.1 nM
O=C1c2ccc(OC3CCN(C4CCC4)CC3)cc2CCN1C1CCN(C2CCC2)CC1,AUC(0-t) at 24 h,[5],1430 ng·h/mL
same,AUC(0-t) at 24 h,[6],1740 ng·h/mL
same,Tmax,[7],6 h
same,Vdss,[8],13 L/kg
same,Kp,[10],0.41
CC(C)N1CCCN(CC(=O)Nc2ccc(OC3CCN(C4CCC4)CC3)cc2)CC1,Ki,Histamine H3 receptor,0.96 nM
O=C(CN1CCOC(CO)C1)Nc1ccc(OC2CCN(C3CCC3)CC2)cc1 (centres undefined),Ki,Histamine H3 receptor,4.05 nM
CCOC(=O)N1CCN(CC(=O)Nc2ccc(OC3CCN(C4CCC4)CC3)cc2)CC1,Ki,Histamine H3 receptor,1.07 nM
O=C(CN1CCOCC1)Nc1ccc(OC2CCN(C3CCCC3)CC2)cc1,Ki,Histamine H3 receptor,29.9 nM
CN(C)CC(=O)Nc1ccc(OC2CCN(C3CCC3)CC2)cc1,Ki,Histamine H3 receptor,6 nM
Cl.Cl.O=C(CN1CCCC1)Nc1ccc(OC2CCN(C3CCC3)CC2)cc1,Ki,Histamine H3 receptor,1.1 nM
same,logP,[1],3.2
same,logD,[2],1.2
same,pKa,[3],9.1
same,pKa,[4],7.4
same,AUC(0-t) at 24 h,[5],556 ng·h/mL
same,AUC(0-t) at 24 h,[6],757 ng·h/mL
same,Tmax,[7],3.33 h
same,Vd,[8],34.8 L/kg
same,clearance,[11],13.6 mL/min/kg
same,bioavailability,[9],17%
C[C@@H]1CCCN1CCc1ccc(NC(=O)CN2CCOCC2)cc1,Ki,Histamine H3 receptor,108 nM
O=C(CN1CCC(F)CC1)Nc1ccc(OC2CCN(C3CCC3)CC2)cc1,Ki,Histamine H3 receptor,11 nM
Cc1cc(OC2CCN(C3CCC3)CC2)ccc1NC(=O)CN1CCCC1.Cl.Cl,Ki,Histamine H3 receptor,1.9 nM
same,AUC(0-t) at 24 h,[5],1350 ng·h/mL
same,AUC,[6],3345 ng·h/mL
same,Tmax,[7],2.17 h
same,Vd,[8],27 L/kg
same,bioavailability,[9],20%
same,Kp,[10],1.2
C[C@@H]1CCCN1CC(=O)Nc1ccc(OC2CCN(C3CCC3)CC2)cc1,Ki,Histamine H3 receptor,2.6 nM
COc1cc(OC2CCN(C3CCC3)CC2)ccc1NC(=O)CN1CCOCC1,Ki,Histamine H3 receptor,90.8 nM
C[C@@H]1CCCN1CC(=O)Nc1ccc(CN2CCOCC2)cc1,Ki,Histamine H3 receptor,915 nM
CCN(CC)CC(=O)Nc1ccc(OC2CCN(C3CCC3)CC2)cc1,Ki,Histamine H3 receptor,11.7 nM
CC(C)N1CCC(Oc2ccc(NC(=O)CN3CCOCC3)cc2)CC1.Cl.Cl,logP,[1],1.8
same,logD,[2],0.5
same,pKa,[3],8.9
same,pKa,[4],5
same,AUC(0-t) at 24 h,[5],850 ng·h/mL
same,AUC(0-t) at 24 h,[6],340 ng·h/mL
same,Tmax,[7],0.42 h
same,Vd,[8],6 L/kg
same,clearance,[11],48 mL/min/kg
same,bioavailability,[9],85%
same,Kp,[10],0.33
same,Activity,CHO-K1 [13],Non-Toxic
same,Activity,CHO-K1 [14],Non-Toxic
Cc1cc(OC2CCN(C3CCC3)CC2)ccc1NC(=O)CN1CCCCC1,Ki,Histamine H3 receptor,3.3 nM
O=C(CN1CCOCC1)Nc1cccc(OC2CCN(C3CCC3)CC2)c1,Ki,Histamine H3 receptor,212 nM
O=C(CN1CCCCC1)Nc1ccc(OC2CCN(C3CCC3)CC2)cc1C(F)(F)F,Ki,Histamine H3 receptor,14.8 nM
O=C(CN1CCOCC1)Nc1ccccc1OC1CCN(C2CCC2)CC1,Ki,Histamine H3 receptor,> 10000 nM
CCN(C(=O)CN1CCOCC1)c1ccc(OC2CCN(C3CCC3)CC2)cc1,Ki,Histamine H3 receptor,10.8 nM
O=C(CN1CCOCC1)Nc1ccc(N2CCN(C3CCC3)CC2)cc1,Ki,Histamine H3 receptor,532 nM
O=C(CN1CCC(F)(F)CC1)Nc1ccc(OC2CCN(C3CCC3)CC2)cc1,Ki,Histamine H3 receptor,23.6 nM
O=C(Cc1ccncc1)Nc1ccc(OC2CCN(C3CCC3)CC2)cc1.O=C(O)C(O)C(O)C(=O)O,Ki,Histamine H3 receptor,9.51 nM
same,AUC(0-t) at 24 h,[5],545 ng·h/mL
same,AUC(0-t) at 24 h,[6],145 ng·h/mL
same,Tmax,[7],0.25 h
same,Vd,[8],7 L/kg
same,clearance,[11],113 mL/min/kg
same,half-life,[12],1.12 h
same,bioavailability,[9],125%
same,Kp,[10],0.16
O=C(NCCN1CCCCC1)c1ccc(OC2CCN(C3CCC3)CC2)cc1,Ki,Histamine H3 receptor,3.2 nM
O=C(CN1CCOCC1)Nc1ccc(CN2CCCC2)cc1,Ki,Histamine H3 receptor,114 nM
O=C(CN1CCOCC1)Nc1ccc(OC2CCN(C3CCC3)CC2)cc1C(F)(F)F,Ki,Histamine H3 receptor,75.8 nM
Cc1cc(OC2CCN(C3CCC3)CC2)ccc1NC(=O)CN1CCC[C@H]1C,Ki,Histamine H3 receptor,2.4 nM
C[C@@H]1CCCN1Cc1ccc(NC(=O)CN2CCOCC2)cc1,Ki,Histamine H3 receptor,3570 nM
O=C(CN1CCCCC1)Nc1ccc(OC2CCN(C3CCCC3)CC2)cc1,Ki,Histamine H3 receptor,4.1 nM
CN(C(=O)CN1CCOCC1)c1ccc(OC2CCN(C3CCC3)CC2)cc1,Ki,Histamine H3 receptor,4.89 nM
O=C(NCCN1CCOCC1)c1ccc(OC2CCN(C3CCC3)CC2)cc1,Ki,Histamine H3 receptor,2.8 nM
same,AUC(0-t) at 24 h,[5],347 ng·h/mL
same,AUC(0-t) at 24 h,[6],255 ng·h/mL
same,Tmax,[7],1.33 h
same,Vd,[8],45 L/kg
same,clearance,[11],51 mL/min/kg
same,half-life,[12],13.8 h
same,bioavailability,[9],46%
same,Kp,[10],0.07
O=C(CN1CCCCCC1)Nc1ccc(OC2CCN(C3CCC3)CC2)cc1,Ki,Histamine H3 receptor,2.6 nM
same,logP,[1],4.3
same,logD,[2],1.7
same,pKa,[3],9.2
same,pKa,[4],7.6
CC(=O)N1CCN(CC(=O)Nc2ccc(OC3CCN(C4CCC4)CC3)cc2)CC1,Ki,Histamine H3 receptor,5.39 nM
O=C(CN1CCOCC1)Nc1ccc(OC2CCN(C3CCC3)CC2)c(F)c1,Ki,Histamine H3 receptor,62 nM
O=C(CN1CCC(O)CC1)Nc1ccc(OC2CCN(C3CCC3)CC2)cc1,Ki,Histamine H3 receptor,6.4 nM
O=C(CN1CCS(=O)(=O)CC1)Nc1ccc(OC2CCN(C3CCC3)CC2)cc1,Ki,Histamine H3 receptor,9.17 nM
O=C(CN1CCOCC1)Nc1ccc(OC2CCN(C3CCC3)CC2)cc1F,Ki,Histamine H3 receptor,14.9 nM
O=C(NCCN1CCCC1)c1ccc(OC2CCN(C3CCC3)CC2)cc1,Ki,Histamine H3 receptor,2.9 nM
CC(C)N1CCC(Oc2ccc(NC(=O)CN3CCCCC3)cc2)CC1,Ki,Histamine H3 receptor,3.8 nM
same,logP,[1],3.4
same,logD,[2],1.6
same,pKa,[3],9.4
same,pKa,[4],7.2
O=C(CN1CCCN(C2CCC2)CC1)Nc1ccc(OC2CCN(C3CCC3)CC2)cc1,Ki,Histamine H3 receptor,1.61 nM
C[C@@H]1CCCN1CC(=O)Nc1ccc(N2CCOCC2)cc1,Ki,Histamine H3 receptor,1460 nM
O=C(CN1CCCC1)Nc1ccc(OC2CCN(C3CCCC3)CC2)cc1,Ki,Histamine H3 receptor,3.8 nM
O=C(CN1CCCC1)Nc1ccc(OC2CCN(C3CCC3)CC2)cc1C(F)(F)F,Ki,Histamine H3 receptor,26.9 nM
O=C(Cc1cccnc1)Nc1ccc(OC2CCN(C3CCC3)CC2)cc1,Ki,Histamine H3 receptor,15.8 nM
CC(C)N1CCC(Oc2ccc(C(=O)NCCN3CCCC3)cc2)CC1,Ki,Histamine H3 receptor,10.4 nM
O=C(NCCN1CCCC1)c1ccc(OC2CCN(C3CCCC3)CC2)cc1,Ki,Histamine H3 receptor,2.4 nM
same,AUC(0-t) at 24 h,[5],205 ng·h/mL
same,AUC(0-t) at 24 h,[6],174 ng·h/mL
same,Tmax,[7],3.33 h
same,Vd,[8],135 L/kg
same,clearance,[11],156 mL/min/kg
same,bioavailability,[9],48%
